This note sets out measurements from ChEMBL document CHEMBL3120133, “Discovery of a potent boronic acid derived inhibitor of the HCV RNA-dependent RNA polymerase” (J Med Chem, 2014).

What is called IC50 is the concentration needed to halve the response being measured. As a reminder, the EC50 is the concentration giving half of the maximal effect.

Data set [1] is described as follows: Inhibition of C-terminal 6xHis-tagged Hepatitis C virus genotype 1b BK NS5B Cdelta21 RNA dependent RNA polymerase L47Q/F101Y/[…] mutant after 30 mins in presence of [alpha-33P]. Set-up: species or system Hepatitis C virus (isolate BK).
Data set [2] concerns Hepatitis C virus. Kind of data set: Antiviral activity against wild type Hepatitis C virus genotype 1b harboring C316N mutant infected in human HuH7 cells assessed as inhibition of viral replication after 48 hrs by luciferase reporter gene assay. The data set is classed as functional, organism-based, Hepacivirus hominis. Conditions: Huh-7, 48 h. (In general: A reporter such as luciferase makes a cellular process visible.)

Data set [3] has as its system Hepatitis C virus. Kind of data set: Antiviral activity against wild type Hepatitis C virus genotype 1b infected in human HuH7 cells assessed as inhibition of viral replication after 48 hrs by luciferase reporter gene assay. It is filed as functional, organism-based, Hepacivirus hominis. Conditions: Huh-7, 48 h. The gist of the method:
(§1)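 Replicon-based readout (stable and transient replicon formats) in place of virus infection, with compound present for 2 days before EC50 determination.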

Data set [4] has as its system Hepatitis C virus. Kind of data set: Antiviral activity against wild type Hepatitis C virus genotype 1a infected in human HuH7 cells assessed as inhibition of viral replication after 48 hrs by luciferase reporter gene assay. The data set is classed as functional, organism-based, Hepacivirus hominis. Conditions: subtype 1a, Huh-7, 48 h. An outline of the steps: as §1

Data set [5] concerns Hepatitis C virus. Kind of data set: Antiviral activity against wild type Hepatitis C virus genotype 1a harboring C316Y mutant infected in human HuH7 cells assessed as inhibition of viral replication after 48 hrs by luciferase reporter gene assay. The data set is classed as functional, organism-based, Hepacivirus hominis. Conditions: subtype 1a, Huh-7, 48 h.
The test system of a further data set is Huh-7. Kind of data set: Cytotoxicity in human HuH7 cells assessed as cell viability after 72 hrs by CellTitre-glo luminescence assay. The data set is classed as cell-based. Conditions: huh-7, 72 h.
Data set [6] can be described thus: Stability of the compound. It is filed as physicochemical.
The test system of data set [7] is Hepatitis C virus. The data set can be described thus: Antiviral activity against wild type Hepatitis C virus genotype 1b harboring S365T mutant infected in human HuH7 cells assessed as inhibition of viral replication after 72 hrs by Bright-glo luciferase reporter gene assay. The data set is classed as functional, organism-based, Hepacivirus hominis. Conditions: Huh-7, 72 h.

The subject of data set [8] is Hepatitis C virus. The data set can be described thus: Antiviral activity against wild type Hepatitis C virus genotype 1b harboring C316F mutant infected in human HuH7 cells assessed as inhibition of viral replication after 72 hrs by Bright-glo luciferase reporter gene assay. Conditions: Huh-7, 72 h. The data set is classed as functional, organism-based, Hepacivirus hominis.

A short description of data set [9]: Clearance in Sprague-Dawley rat at 1 mg/kg, iv and 5 mg/kg, po. The data set is classed as ADME, organism-based. Particulars: in vivo.
Data set [10] concerns Hepatitis C virus. The data set can be described thus: Antiviral activity against wild type Hepatitis C virus genotype 1b harboring C316Y mutant infected in human HuH7 cells assessed as inhibition of viral replication after 72 hrs by Bright-glo luciferase reporter gene assay. The data set is classed as functional, organism-based, Hepacivirus hominis. Particulars: Huh-7, 72 h.

`CNC(=O)c1c(-c2ccc(F)cc2)oc2cc(N(Cc3ccc(B(O)O)c(OC)c3)S(C)(=O)=O)c(C3CC3)cc12`: the IC50 in data set [1] stood at 100 nM. In addition, the EC50 with Hepatitis C virus [2] was 50 nM; in the data set with Hepatitis C virus [3], 3.6 nM; in the data set on Hepatitis C virus [4], 12 nM.

For `CNC(=O)c1c(-c2ccc(F)cc2)oc2cc(N(Cc3ccc(B(O)O)c(C)c3)S(C)(=O)=O)c(C3CC3)cc12`, the concentration for half-maximal inhibition (IC50) in data set [1] was found to be 80 nM. The EC50 in the data set on Hepatitis C virus [2] was determined as 5.4 nM; in the data set with Hepatitis C virus [3] it was 2.2 nM; in the data set with Hepatitis C virus [4], 4.8 nM.

With `CNC(=O)c1c(-c2ccc(F)cc2)oc2cc(N(Cc3cccc4c3COB4O)S(C)(=O)=O)c(C3CC3)cc12`, the IC50 in data set [1] was 32 nM. For the same compound, the EC50 stood at 110 nM in the data set on Hepatitis C virus [2], 4.9 nM in the data set on Hepatitis C virus [3] and 17 nM in the data set on Hepatitis C virus [4].

Take `CNC(=O)c1c(-c2ccc(F)cc2)oc2cc(N(CCC3OB(O)c4ccccc43)S(C)(=O)=O)c(C3CC3)cc12` (racemic): the IC50 in data set [1] was 32 nM. Further, the EC50 with Hepatitis C virus [2] was found to be 12 nM; in the data set with Hepatitis C virus [3] it was 3.5 nM; with Hepatitis C virus [5] it was 790 nM; in the data set with Hepatitis C virus [4] it was 7.4 nM.

Take `CNC(=O)c1c(-c2ccc(F)cc2)oc2cc(N(Cc3ccc4c(c3)B(O)OC4)S(C)(=O)=O)c(C3CC3)cc12`: in data set [1], the IC50 came to 32 nM. In addition, the EC50 with Hepatitis C virus [2] worked out at 64 nM; in the data set with Hepatitis C virus [3], 4.9 nM; in the data set with Hepatitis C virus [4], 7.4 nM.

Regarding `CNC(=O)c1c(-c2ccc(F)cc2)oc2cc(N(CC3COB(O)C3)S(C)(=O)=O)c(C3CC3)cc12` (racemic), in data set [1], the IC50 amounted to 50 nM. Further, the EC50 amounted to 7.6 nM in the data set with Hepatitis C virus [2], 2.8 nM in the data set with Hepatitis C virus [3] and 2.9 nM in the data set on Hepatitis C virus [4]. Also, the Activity entry with Huh-7 is given as “Non-toxic”. Moreover, the Stability result in data set [6] is “Stable”.

For the compound `CNC(=O)c1c(-c2ccc(F)cc2)oc2cc(N(Cc3ccc(C(=O)O)cc3)S(C)(=O)=O)c(C3CC3)cc12`, in data set [1], the IC50 is 25 nM. The EC50 was 3200 nM in the data set with Hepatitis C virus [2], 150 nM in the data set on Hepatitis C virus [3] and 290 nM in the data set on Hepatitis C virus [4].

For `CNC(=O)c1c(-c2ccc(F)cc2)oc2cc(N(Cc3ccc4c(c3)CCOB4O)S(C)(=O)=O)c(C3CC3)cc12`, the IC50 in [1] came out at 40 nM. The EC50 is 9 nM in the data set on Hepatitis C virus [2], 4.2 nM in the data set on Hepatitis C virus [3], 350 nM in the data set on Hepatitis C virus [5] and 7 nM in the data set on Hepatitis C virus [4].

Take `CNC(=O)c1c(-c2ccc(F)cc2)oc2cc(N(C[C@@H]3COB(O)C3)S(C)(=O)=O)c(C3CC3)cc12`: the EC50 came out at 6.5 nM with Hepatitis C virus [7]; 13 nM in the data set with Hepatitis C virus [2]; 4.6 nM in the data set on Hepatitis C virus [3]; 37 nM in the data set on Hepatitis C virus [8]; 830 nM in the data set on Hepatitis C virus [5]; 7.6 nM in the data set with Hepatitis C virus [4]. In addition, in the data set with Hepatitis C virus [10], the EC50 stood at 11 nM. Moreover, the IC50 in data set [1] turned out to be 63 nM. The clearance in data set [9] is 6.6 mL/min/kg.

`CNC(=O)c1c(-c2ccc(F)cc2)oc2cc(N(CC3CCB(O)O3)S(C)(=O)=O)c(C3CC3)cc12` (racemic): the IC50 in data set [1] stood at 100 nM. Besides, the results for the EC50 in the data set with Hepatitis C virus [2], with Hepatitis C virus [3] and in the data set with Hepatitis C virus [4] were 52 nM, 6.5 nM and 8.8 nM, respectively. Besides, the Activity entry in the data set on Huh-7 is listed as “Non-toxic”. Also, the Stability result in data set [6] is recorded as “Stable”.

Consider `CNC(=O)c1c(-c2ccc(F)cc2)oc2cc(N(C[C@H]3COB(O)C3)S(C)(=O)=O)c(C3CC3)cc12`, for which, in data set [1], the IC50 worked out at 50 nM. Besides, the EC50 in the data set on Hepatitis C virus [2] is 11 nM; with Hepatitis C virus [3], 2.9 nM; in the data set with Hepatitis C virus [4], 5.3 nM. This compound showed a clearance in [9] of 32 mL/min/kg. Also, in the data set with Huh-7, the Activity result is reported as “Non-toxic”. Also, the Stability entry in data set [6] is given as “Stable”.

With `CCOP(=O)(OCC)c1ccc(CN(c2cc3oc(-c4ccc(F)cc4)c(C(=O)NC)c3cc2C2CC2)S(C)(=O)=O)cc1`, the IC50 in data set [1] came out at 100 nM. For the same compound, the EC50 amounted to 480 nM in the data set with Hepatitis C virus [2], 20 nM in the data set with Hepatitis C virus [3] and 36 nM in the data set with Hepatitis C virus [4].

On to `CNC(=O)c1c(-c2ccc(F)cc2)oc2cc(N(CC3CCB(O)OC3)S(C)(=O)=O)c(C3CC3)cc12` (racemic), for which the IC50 in [1] came out at 63 nM. The EC50 with Hepatitis C virus [2] was 56 nM; in the data set on Hepatitis C virus [3], 6.4 nM; with Hepatitis C virus [4], 9.7 nM. Also, the Activity result with Huh-7 is on record as “Non-toxic”. Further, the Stability entry in [6] is on record as “Stable”.

Turning to `CNC(=O)c1c(-c2ccc(F)cc2)oc2cc(N(Cc3ccc(S(=O)(=O)O)cc3)S(C)(=O)=O)c(C3CC3)cc12`, the IC50 in data set [1] turned out to be 16 nM. For the same compound, the EC50 in the data set on Hepatitis C virus [2] is > 5000 nM; in the data set on Hepatitis C virus [3], 1800 nM; in the data set with Hepatitis C virus [4] it was > 5000 nM.

For `CNC(=O)c1c(-c2ccc(F)cc2)oc2cc(N(CCC3COB(O)C3)S(C)(=O)=O)c(C3CC3)cc12` (racemic), in [1], the IC50 was 50 nM. For the same compound, the EC50 with Hepatitis C virus [2] worked out at 5.6 nM; in the data set with Hepatitis C virus [3] it was 3.1 nM; in the data set with Hepatitis C virus [4], 6.1 nM. Besides, in the data set with Huh-7, the Activity entry is recorded as “Non-toxic”. In data set [6], the Stability entry is recorded as “Stable”.

As to `CNC(=O)c1c(-c2ccc(F)cc2)oc2cc(N(CC3CCOB(O)C3)S(C)(=O)=O)c(C3CC3)cc12` (racemic), in data set [1], the IC50 stood at 80 nM. The EC50 with Hepatitis C virus [2] is 38 nM; in the data set with Hepatitis C virus [3] it was 3.7 nM; in the data set on Hepatitis C virus [4], 9.1 nM. Also, the Activity result in the data set with Huh-7 is “Non-toxic”. Further, the Stability entry in data set [6] is recorded as “Stable”.

Turning to `CNC(=O)c1c(-c2ccc(F)cc2)oc2cc(N(Cc3ccc4c(c3)COB4O)S(C)(=O)=O)c(C3CC3)cc12`, the IC50 in data set [1] worked out at 40 nM. The values for the EC50 in the data set with Hepatitis C virus [2], in the data set with Hepatitis C virus [3] and in the data set on Hepatitis C virus [4] were 16 nM, 2.7 nM and 9.5 nM, respectively.

Take `CNC(=O)c1c(-c2ccc(F)cc2)oc2cc(N(Cc3ccc(P(=O)(O)O)cc3)S(C)(=O)=O)c(C3CC3)cc12`: the IC50 in data set [1] turned out to be 20 nM. For the same compound, the EC50 in the data set with Hepatitis C virus [2] is > 5000 nM; with Hepatitis C virus [3], 760 nM; in the data set on Hepatitis C virus [4] it was 2200 nM.

As for `CNC(=O)c1c(-c2ccc(F)cc2)oc2cc(N(CCOCB(O)O)S(C)(=O)=O)c(C3CC3)cc12`, the IC50 in data set [1] turned out to be 40 nM. The EC50 in the data set on Hepatitis C virus [2] came to 3.9 nM; in the data set with Hepatitis C virus [3], 3.2 nM; in the data set on Hepatitis C virus [4], 6.7 nM. In [9], this compound displayed a clearance of 25 mL/min/kg.

With `CNC(=O)c1c(-c2ccc(F)cc2)oc2cc(N(Cc3cccc(B(O)O)c3)S(C)(=O)=O)c(C3CC3)cc12`, the IC50 in data set [1] came out at 30 nM. Besides, the EC50 came out at 120 nM with Hepatitis C virus [2], 6.9 nM with Hepatitis C virus [3] and 8.8 nM in the data set on Hepatitis C virus [4].

For `CNC(=O)c1c(-c2ccc(F)cc2)oc2cc(N(Cc3cc(F)c4c(c3)COB4O)S(C)(=O)=O)c(C3CC3)cc12`, the EC50 came out at 84 nM in the data set with Hepatitis C virus [7]; 12 nM in the data set on Hepatitis C virus [2]; 3.2 nM with Hepatitis C virus [3]; 110 nM in the data set with Hepatitis C virus [8]; 190 nM in the data set with Hepatitis C virus [5]; 5.8 nM in the data set with Hepatitis C virus [4]. Besides, the EC50 with Hepatitis C virus [10] is 16 nM. In addition, the IC50 in data set [1] amounted to 32 nM.

`CNC(=O)c1c(-c2ccc(F)cc2)oc2cc(N(CC3=CB(O)OC3)S(C)(=O)=O)c(C3CC3)cc12`: the IC50 in data set [1] stood at 50 nM. The EC50 came out at 13 nM in the data set with Hepatitis C virus [2], 1.9 nM in the data set on Hepatitis C virus [3] and 9.6 nM in the data set on Hepatitis C virus [4]. For the same compound, the Activity entry with Huh-7 is reported as “Non-toxic”. Also, the Stability result in data set [6] is “Stable”.

Regarding `CNC(=O)c1c(-c2ccc(F)cc2)oc2cc(N(Cc3ccccc3)S(C)(=O)=O)c(C3CC3)cc12`, the IC50 in [1] worked out at 50 nM. The figures for the EC50 with Hepatitis C virus [2], in the data set on Hepatitis C virus [3] and in the data set with Hepatitis C virus [4] were 440 nM, 18 nM and 58 nM, respectively.
